In brackets after ≈: the same amount, converted by molar mass. Activity calls are given as the source filed them. The rule behind the calls is not given here.
How the values were obtained:
[1] = tested on: Radical scavenging activity; assay: Antioxidant activity assessed as DPPH radical scavenging activity at 10 to 80 uM; type: functional
Procedure, shortened: (§1)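 DPPH radical scavenging per Blois; compounds 10–80 µM in methanol (some runs 10–200 µM, values reported at 80 µM). Absorbance at 517 nm; scavenging % = (A517 control − A517 sample)/A517 control × 100. Alpha tocopherol as control. Means ± SD of three parallel measurements.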

Liver microsomes = assay: Antioxidant activity in Wistar rat liver microsomes assessed as reduction of lipid peroxidase activity by TBA assay; type: functional; parameters: concentration or dose not given beside the values; conditions: Microsome
Procedure, shortened: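 TBA assay of lipid peroxidation in liver microsomes isolated from three Wistar rats, following Raj et al.; reduced lipid peroxidase activity taken as antioxidant activity, expressed as %.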

[2] = Metal chelating activity of the compound assessed as ratio of Fe2+ concentration to compound concentration; type: functional
Procedure, shortened: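 Fe3+ reducing activity by modified ferrozine method; [Fe2+] calculated from extinction coefficient 27,900 M-1cm-1 of Fe(ferrozine)2+ complex, expressed as µM Fe2+ per µM compound. Means ± SD of three parallel measurements.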

Staphylococcus aureus [3] = assay: Antibacterial activity against Staphylococcus aureus ATCC 6538 after 24 hrs; type: functional
Staphylococcus aureus [4] = assay: Antibacterial activity against Staphylococcus aureus ATCC 6538 at 10 to 100 mg/ml after 24 hrs by disc diffusion method; type: functional
Procedure, shortened: (§2)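 Modified disc diffusion: LB agar plates seeded at 10^6 cells/mL; 6 mm filter discs soaked in 50 µL of compound at 10–100 mg/mL in DMSO or methanol, placed on plates, 37 °C for 24 h. Inhibition zone ≥7 mm scored susceptible. Solvent discs tested; positive controls gentamicine, streptomycine or nystatin discs at 10 mg/mL.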

Bacillus subtilis [5] = assay: Antibacterial activity against Bacillus subtilis ATCC 6633 after 24 hrs; type: functional
Bacillus subtilis [6] = assay: Antibacterial activity against Bacillus subtilis ATCC 6633 at 10 to 100 mg/ml after 24 hrs by disc diffusion method; type: functional; procedure, shortened: as §2
Pseudomonas aeruginosa [7] = assay: Antibacterial activity against Pseudomonas aeruginosa ATCC 9027 after 24 hrs; type: functional, organism-based
Pseudomonas aeruginosa [8] = assay: Antibacterial activity against Pseudomonas aeruginosa ATCC 9027 at 10 to 100 mg/ml after 24 hrs by disc diffusion method; type: functional, organism-based; procedure, shortened: as §2
Escherichia coli [9] = assay: Antibacterial activity against Escherichia coli ATCC 3509 after 24 hrs; type: functional
Escherichia coli [10] = assay: Antibacterial activity against Escherichia coli ATCC 3509 at 10 to 100 mg/ml after 24 hrs by disc diffusion method; type: functional; procedure, shortened: as §2
Candida albicans [11] = assay: Antifungal activity against Candida albicans ATCC 10231 after 24 hrs; type: functional
Candida albicans [12] = assay: Antifungal activity against Candida albicans ATCC 10231 at 10 to 100 mg/ml after 24 hrs by disc diffusion method; type: functional; procedure, shortened: as §2
[13] = tested on: Radical scavenging activity; assay: Antioxidant activity assessed as DPPH radical scavenging activity at 80 uM; type: functional; procedure, shortened: as §1
[14] = tested on: Radical scavenging activity; assay: Antioxidant activity assessed as DPPH radical scavenging activity at 11 to 1000 uM; type: functional
Procedure, shortened: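 DPPH scavenging in methanol, read as loss of absorbance at 517 nm, value obtained over 1000–11 µM compound; % = (A517 control − A517 sample)/A517 control × 100. Alpha tocopherol control; three parallel measurements, means ± SD.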

[15] = tested on: Radical scavenging activity; assay: Antioxidant activity assessed as DPPH radical scavenging activity at 11 uM; type: functional
Procedure, shortened: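 DPPH radical scavenging at 11 µM compound in methanol, absorbance at 517 nm; % scavenging calculated from control versus sample A517. Alpha tocopherol control; mean ± SD of three parallel measurements.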

SMILES | Activity [1] | Activity (Liver microsomes) | Ratio [2] | MIC (Staphylococcus aureus [3]) | diameter of the inhibition zone (DIZ) (Staphylococcus aureus [4]) | MIC (Bacillus subtilis [5]) | diameter of the inhibition zone (DIZ) (Bacillus subtilis [6]) | MIC (Pseudomonas aeruginosa [7]) | diameter of the inhibition zone (DIZ) (Pseudomonas aeruginosa [8]) | MIC (Escherichia coli [9]) | diameter of the inhibition zone (DIZ) (Escherichia coli [10]) | MIC (Candida albicans [11]; ATCC 10231, 24 h) [µg/mL] | diameter of the inhibition zone (DIZ) (Candida albicans [12]) | MIC (Staphylococcus aureus [3]; ATCC 6538, 24 h) [µg/mL] | MIC (Bacillus subtilis [5]; ATCC 6633, 24 h) [µg/mL] | MIC (Escherichia coli [9]; ATCC 3509, 24 h) [µg/mL] | Activity [13] [%] | MIC (Candida albicans [11]) | Activity [14] [%] | Activity [15] [%]
O=C1C=CC(c2cccs2)O1 (racemic) | inactive | 58.8% | 0.44 | inactive | inactive | inactive | inactive | inactive | inactive | inactive | inactive | 100 (≈ 602 µM) | 9 mm | – | – | – | – | – | – | –
Cc1c(C)c2c(c(C)c1O)CC[C@@](C)(CCC[C@H](C)CCC[C@H](C)CCCC(C)C)O2 | 66.2% | – | – | – | – | – | – | – | – | – | – | – | – | – | – | – | – | – | – | –
O=C1C=CC[C@@H](c2cccs2)O1 | 14% | inactive | 0 | – | 7 mm | – | 8.5 mm | inactive | inactive | – | 8.5 mm | 30 (≈ 166 µM) | 7 mm | 50 (≈ 277 µM) | 20 (≈ 111 µM) | 30 (≈ 166 µM) | – | – | – | –
CC1=CC[C@@H](c2cccs2)OC1=O | inactive | inactive | – | – | 7 mm | – | 11 mm | inactive | inactive | – | 8 mm | 25 (≈ 129 µM) | 9 mm | 25 (≈ 129 µM) | 25 (≈ 129 µM) | 25 (≈ 129 µM) | – | – | – | –
O=C1C=CC[C@@H](c2ccco2)O1 | – | 7.45% | 0 | inactive | inactive | inactive | inactive | inactive | inactive | inactive | inactive | – | inactive | – | – | – | 38 | inactive | – | –
O=C1C=CC[C@H](c2ccco2)O1 | inactive | 9% | 0.0092 | inactive | inactive | inactive | inactive | inactive | inactive | inactive | inactive | – | inactive | – | – | – | – | inactive | – | –
CC1=CCC(c2cccs2)OC1=O (racemic) | – | – | – | – | 7.5 mm | inactive | inactive | inactive | inactive | – | 8 mm | 25 (≈ 129 µM) | 12 mm | 25 (≈ 129 µM) | – | 12 (≈ 61.8 µM) | – | – | 7.11 | –
O=C1C=C[C@@H](c2cccs2)O1 | inactive | 54.7% | 0.015 | inactive | inactive | inactive | inactive | inactive | inactive | inactive | inactive | – | inactive | – | – | – | – | inactive | – | –
CC1=CC(c2cccs2)OC1=O (racemic) | – | – | – | inactive | inactive | inactive | inactive | inactive | inactive | inactive | inactive | 25 (≈ 139 µM) | 7.5 mm | – | – | – | – | – | – | 93.3
CC1=CC[C@H](c2cccs2)OC1=O | inactive | inactive | – | – | 10 mm | – | 7 mm | inactive | inactive | – | 9 mm | 25 (≈ 129 µM) | 9 mm | 25 (≈ 129 µM) | 25 (≈ 129 µM) | 25 (≈ 129 µM) | – | – | – | –
O=C1C=CCC(c2cccs2)O1 (racemic) | – | – | – | – | 8.5 mm | – | 8.5 mm | inactive | inactive | – | 8.5 mm | 25 (≈ 139 µM) | 9 mm | 30 (≈ 166 µM) | 10 (≈ 55.5 µM) | 20 (≈ 111 µM) | – | – | – | –
O=C1C=CCC(c2ccco2)O1 (racemic) | – | 24.5% | 0 | inactive | inactive | inactive | inactive | inactive | inactive | inactive | inactive | – | inactive | – | – | – | 38.1 | inactive | – | –
O=C1C=CC[C@H](c2cccs2)O1 | inactive | inactive | 0.04 | – | 8.5 mm | – | 7 mm | inactive | inactive | – | 7 mm | 40 (≈ 222 µM) | 7 mm | 40 (≈ 222 µM) | 50 (≈ 277 µM) | 50 (≈ 277 µM) | – | – | – | –
CC1=C[C@@H](c2cccs2)OC1=O | – | – | – | inactive | inactive | inactive | inactive | inactive | inactive | – | 9.5 mm | – | inactive | – | – | 25 (≈ 139 µM) | – | inactive | – | 50.6
